Several values for one entry are separate records, joined by “and”; a condition that tells them apart may be missing. Identical values can stand only once.
What was measured:
[1] = Intravenous pharmacokinetics in rats; assay type: in vivo; conditions: for Cmax/D / Tmax / AUCinf / AUClast / C0 / CL / Cmax / T1/2 / Vss / Vz / AUC(0-inf) / AUC(0-t) / clearance / half-life / Vd: 1 mg/kg IV; for AUC(0-inf): AUCinf; for AUC(0-t): AUClast; for clearance: CL
In short: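 Single 1 mg/kg IV dose to jugular-vein-catheterised Sprague Dawley rats (8–12 wk, 3/sex), given in cremophor:ethanol:saline (1:1:8), pH 4.0 (acetic acid), at 10 ml/kg. EDTA blood was taken at 5, 15, 30 min, 1, 2, 4, 6 and 24 h for plasma. Plasma was prepared by acetonitrile precipitation and aqueous dilution, then run on LC-MS/MS (positive ESI, MRM 439.2>371.2, abiraterone internal standard). Noncompartmental PK.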

[2] = Oral pharmacokinetics and bioavailability in rats; assay type: in vivo; conditions: for bioavailability: both; for bioavailability / AUC(0-t) / CL/F: Sprague Dawley, rat, plasma; for AUC% Extrap / Cmax/D / AUClast / Cmax / AUC(0-t) / CL/F: female rats; for AUC(0-t) / CL/F: female; for AUC(0-t): AUClast
In short: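 Sprague Dawley rats (8–12 wk, 3/sex/group, catheterised jugular vein) got one oral gavage dose of 10 or 50 mg/kg. Dose was a solution in cremophor:ethanol:saline (1:1:8), pH 4.0, at 10 ml/kg. EDTA plasma was collected at 5, 15, 30 min, 1, 2, 4, 6 and 24 h, precipitated with acetonitrile, and quantified by LC-MS/MS against abiraterone internal standard. Noncompartmental parameters; bioavailability from oral AUClast versus IV.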

[3] = female rats, individual rat, 1 mg/kg
[4] = female, Sprague Dawley, rat, plasma, iv, 1 mg/kg, female rats, GeoMean
[5] = female, Sprague Dawley, rat, plasma, iv, 1 mg/kg, female rats, individual rat
[6] = male rats, individual rat, 1 mg/kg
[7] = male, Sprague Dawley, rat, plasma, iv, 1 mg/kg, male rats, GeoMean (third rat excluded)
[8] = 10 mg/kg PO, individual rat, listed as VNPP433-3β, 10 mg/kg
[9] = 50 mg/kg PO, individual rat, listed as VNPP433-3β, 50 mg/kg
[10] = po, 10 mg/kg, 10 mg/kg PO, GeoMean
[11] = po, 10 mg/kg, 10 mg/kg PO, individual rat

## C[C@]12CC[C@H](n3ccnc3)CC1=CC[C@@H]1[C@@H]2CC[C@]2(C)C(n3cnc4ccccc43)=CC[C@@H]12 [Compound 2, 3β-(1H-imidazole-1-yl)-17-(1H-benzimidazole-1-yl)-androsta-5,16-diene]
[1]; female rats, GeoMean
  Cmax/D: 311 ng/mL/mg/kg
[1]; female rats, individual rat
  Tmax: 0.0833 h
[1]; [3]
  AUCinf: 199 µg·min/mL and 171 µg·min/mL
  AUClast: 140 µg·min/mL and 126 µg·min/mL
  C0: 342 ng/mL and 418 ng/mL
  CL: 5.03 mL/min/kg and 5.85 mL/min/kg
  Cmax: 291 ng/mL and 350 ng/mL
  Cmax/D: 296 ng/mL/mg/kg and 291 ng/mL/mg/kg and 350 ng/mL/mg/kg
  T1/2: 15.0 h and 13.8 h
  Tmax: 0.25 h and 0.0833 h
  Vss: 5.99 L/kg and 6.31 L/kg
  Vz: 6.51 L/kg and 6.98 L/kg
[1]; [4]
  AUC(0-inf): 3380 ng·h/mL
  AUC(0-t): 2400 ng·h/mL
  clearance: 4.92 mL/min/kg
[1]; [5]
  AUC(0-inf): 4130 ng·h/mL
  AUC(0-t): 2800 ng·h/mL
  clearance: 4.04 mL/min/kg
[1]; female, Sprague Dawley, rat, plasma, iv, 1 mg/kg, C0, female rats, GeoMean
  C0: 333 ng/mL
[1]; female, Sprague Dawley, rat, plasma, iv, 1 mg/kg, C0, female rats, individual rat
  C0: 259 ng/mL
[1]; female, Sprague Dawley, rat, plasma, iv, 1 mg/kg, Cmax, female rats, GeoMean
  Cmax: 311 ng/mL
[1]; female, Sprague Dawley, rat, plasma, iv, 1 mg/kg, Cmax, female rats, individual rat
  Cmax: 296 ng/mL
[1]; female, Sprague Dawley, rat, plasma, iv, 1 mg/kg, T1/2, female rats, GeoMean
  half-life: 14.3 h
[1]; female, Sprague Dawley, rat, plasma, iv, 1 mg/kg, T1/2, female rats, individual rat
  half-life: 14.1 h
[1]; female, Sprague Dawley, rat, plasma, iv, 1 mg/kg, Tmax, female rats, GeoMean
  Tmax: 0.12 h
[1]; female, Sprague Dawley, rat, plasma, iv, 1 mg/kg, Vss, female rats, GeoMean
  Vd: 5.73 L/kg
[1]; female, Sprague Dawley, rat, plasma, iv, 1 mg/kg, Vss, female rats, individual rat
  Vd: 4.96 L/kg
[1]; female, Sprague Dawley, rat, plasma, iv, 1 mg/kg, Vz, female rats, GeoMean
  Vd: 6.08 L/kg
[1]; female, Sprague Dawley, rat, plasma, iv, 1 mg/kg, Vz, female rats, individual rat
  Vd: 4.93 L/kg
[1]; male and female rats, single dose 1 mg/kg IV, 10 or 50 mg/kg PO
  Overt toxic effects during conduct of PK study: No overt toxic effects were observed
[1]; male rats, GeoMean (third rat excluded)
  Cmax/D: 305 ng/mL/mg/kg
[1]; [6]
  AUCinf: 64.0 µg·min/mL and 321 µg·min/mL
  AUClast: 46.6 µg·min/mL and 139 µg·min/mL
  C0: 443 ng/mL
  CL: 15.6 mL/min/kg and 3.11 mL/min/kg
  Cmax: 392 ng/mL
  Cmax/D: 237 ng/mL/mg/kg and 392 ng/mL/mg/kg
  T1/2: 2.96 h and 31.4 h
  Vss: 8.14 L/kg
  Vz: 4.00 L/kg and 8.46 L/kg
[1]; [7]
  AUC(0-inf): 2380 ng·h/mL
  AUC(0-t): 1340 ng·h/mL
  clearance: 6.97 mL/min/kg
[1]; male, Sprague Dawley, rat, plasma, iv, 1 mg/kg, C0, male rats, GeoMean (third rat excluded)
  C0: 336 ng/mL
[1]; male, Sprague Dawley, rat, plasma, iv, 1 mg/kg, C0, male rats, individual rat
  C0: 254 ng/mL
[1]; male, Sprague Dawley, rat, plasma, iv, 1 mg/kg, Cmax, male rats, GeoMean (third rat excluded)
  Cmax: 305 ng/mL
[1]; male, Sprague Dawley, rat, plasma, iv, 1 mg/kg, Cmax, male rats, individual rat
  Cmax: 237 ng/mL
[1]; male, Sprague Dawley, rat, plasma, iv, 1 mg/kg, T1/2, male rats, GeoMean (third rat excluded)
  half-life: 9.64 h
[1]; male, Sprague Dawley, rat, plasma, iv, 1 mg/kg, Tmax, male rats, GeoMean (third rat excluded)
  Tmax: 0.0833 h
[1]; male, Sprague Dawley, rat, plasma, iv, 1 mg/kg, Tmax, male rats, individual rat
  Tmax: 0.0833 h
[1]; male, Sprague Dawley, rat, plasma, iv, 1 mg/kg, Vss, male rats, GeoMean (third rat excluded)
  Vd: 5.81 L/kg
[1]; male, Sprague Dawley, rat, plasma, iv, 1 mg/kg, Vss, male rats, individual rat
  Vd: 4.14 L/kg
[1]; male, Sprague Dawley, rat, plasma, iv, 1 mg/kg, Vz, male rats, GeoMean (third rat excluded)
  Vd: 5.82 L/kg
[2]; oral
  bioavailability: 32 to 47%
[2]; po, 10 mg/kg
  bioavailability: 32 to 34%
[2]; 10 mg/kg PO, GeoMean
  AUC% Extrap: 81.9%
  Cmax/D: 59.4 ng/mL/mg/kg
[2]; [8]
  AUC% Extrap: 76.9% and 88.6% and 80.8%
  AUClast: 484 µg·min/mL and 785 µg·min/mL
  Cmax: 408 ng/mL and 681 ng/mL
  Cmax/D: 75.5 ng/mL/mg/kg and 40.8 ng/mL/mg/kg and 68.1 ng/mL/mg/kg
[2]; 50 mg/kg PO, GeoMean
  Cmax/D: 90.0 ng/mL/mg/kg
[2]; [9]
  AUClast: 5560 µg·min/mL and 4300 µg·min/mL
  Cmax: 4820 ng/mL and 4320 ng/mL
  Cmax/D: 87.6 ng/mL/mg/kg and 96.4 ng/mL/mg/kg and 86.4 ng/mL/mg/kg
[2]; [10]
  AUC(0-t): 11600 ng·h/mL
  CL/F: 2.46 mL/min/kg
[2]; [11]
  AUC(0-t): 14900 ng·h/mL
  CL/F: 2.58 mL/min/kg

From PMC9998351 (Steroids, 2023)
